Laboratory results: ChEMBL document CHEMBL4130528, “Serotonin Analogues as Inhibitors of Breast Cancer Cell Growth” (ACS Med Chem Lett, 2017)
The source made the active and inactive calls. No cut-off for these calls is given here.

Assays:
MDA-MB-231 [1] = experiment: Cytotoxicity against human MDA-MB-231 cells assessed as reduction in cell viability up to 10 uM in presence of bovine serum albumin by cell titer 96 aqueous one solution based assay; format: functional
In short: (§1)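 Viability was measured by MTS after treating triple-negative breast cancer cells in serum-free medium, either alone or with BSA added to the serum-free medium, across a concentration series.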

MDA-MB-231 [2] = experiment: Induction of apoptosis in human MDA-MB-231 cells assessed as increase in caspase 3/7 activity by Caspase-Glo 3/7 luciferase-based assay; format: functional, cell-based
In short: (§2)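 Cells were treated with a range of compound concentrations. Apoptosis was read as caspase-3/7 activity using a luciferase-based luminescent assay.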

MDA-MB-231 [3] = experiment: Effect on total S6 level in human MDA-MB-231 cells at 20 uM after 12 hrs by RPPA analysis; format: cell-based; details: mda-mb-231, 12 h
MDA-MB-231 [4] = experiment: Cytotoxicity against human MDA-MB-231 cells assessed as reduction in cell viability up to 10 uM in serum-free medium by cell titer 96 aqueous one solution based assay; format: functional; in short: as §1
MDA-MB-231 [5] = experiment: Induction of apoptosis in human MDA-MB-231 cells assessed as increase in cleaved PARP level up to 10 uM by Western blot analysis; format: functional, cell-based
In short: (§3)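 Cells were treated with a range of compound concentrations. Apoptosis was assessed by Western blot detection of cleaved poly-ADP ribose polymerase (PARP).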

MDA-MB-231 [6] = experiment: Inhibition of PI3K/AKT in human MDA-MB-231 cells assessed as reduction in mTOR phosphorylation at Ser2448 at 20 uM after 12 hrs by RPPA analysis; format: cell-based
MDA-MB-157 [7] = experiment: Cytotoxicity against human MDA-MB-157 cells assessed as reduction in cell viability up to 10 uM after 24 to 72 hrs by cell titer 96 aqueous one solution based assay; format: functional
In short: (§4)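 Triple-negative breast cancer cells were incubated with compound for 24, 48 or 72 h. Viability was then measured by MTS assay across a concentration series.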

MDA-MB-231 [8] = experiment: Inhibition of PI3K/AKT in human MDA-MB-231 cells assessed as reduction in mTOR phosphorylation at Ser2448 up to 10 uM by Western blot analysis; format: cell-based
[9] = target: T1, AMP-activated protein kinase, AMPK (Homo sapiens) (UniProt P54646+O43741+P54619+Q9UGJ0+Q9Y478+Q13131+Q9UGI9); experiment: Increase in AMPK phosphorylation at T172 in human MDA-MB-231 cells at 20 uM after 12 hrs by RPPA analysis; format: cell-based
MDA-MB-157 [10] = experiment: Cytotoxicity against human MDA-MB-157 cells assessed as reduction in cell viability up to 10 uM in presence of bovine serum albumin by cell titer 96 aqueous one solution based assay; format: functional; in short: as §1
MDA-MB-231 [11] = experiment: Cytotoxicity against human MDA-MB-231 cells assessed as reduction in cell viability up to 10 uM after 24 to 72 hrs by cell titer 96 aqueous one solution based assay; format: functional; in short: as §4
MDA-MB-157 [12] = experiment: Cytotoxicity against human MDA-MB-157 cells assessed as reduction in cell viability up to 10 uM in serum-free medium by cell titer 96 aqueous one solution based assay; format: functional; in short: as §1
MDA-MB-231 [13] = experiment: Inhibition of mTORC1 signaling in human MDA-MB-231 cells assessed as reduction in S6 phosphorylation at Ser240 at 20 uM after 12 hrs by RPPA analysis; format: cell-based
MCF7 [14] = experiment: Inhibition of PI3K/AKT in human MCF7 cells assessed as reduction in mTOR phosphorylation at Ser2448 at 20 uM after 12 hrs by RPPA analysis; format: cell-based
[15] = target: T2, Acetyl-CoA carboxylase (Homo sapiens) (UniProt Q13085+O00763); experiment: Increase in ACC phosphorylation at Ser79 in human MCF7 cells at 20 uM after 12 hrs by RPPA analysis; format: cell-based
MDA-MB-157 [16] = experiment: Induction of apoptosis in human MDA-MB-157 cells assessed as increase in cleaved PARP level up to 10 uM by Western blot analysis; format: functional, cell-based; in short: as §3
MDA-MB-231 [17] = experiment: Inhibition of mTORC1 signaling in human MDA-MB-231 cells assessed as reduction in p70S6K phosphorylation at Thr389 at 20 uM after 12 hrs by RPPA analysis; format: cell-based
MDA-MB-231 [18] = experiment: Inhibition of mTORC1 signaling in human MDA-MB-231 cells assessed as reduction in […] at 10 uM by Western blot analysis; format: cell-based
MDA-MB-231 [19] = experiment: Cytotoxicity against human MDA-MB-231 cells assessed as reduction in cell viability by cell titer 96 aqueous one solution based assay; format: functional
In short: (§5)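 MDA-MB-231 and MCF-7 breast cancer cells were treated with increasing concentrations of compound. Viability was read by MTS assay, and IC50 values were derived from the concentration–response data.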

MDA-MB-231 [20] = experiment: Inhibition of mTORC1 signaling in human MDA-MB-231 cells assessed as reduction in S6 phosphorylation at Ser236 at 20 uM after 12 hrs by RPPA analysis; format: cell-based
MCF7 [21] = experiment: Cytotoxicity against human MCF7 cells assessed as reduction in cell viability by cell titer 96 aqueous one solution based assay; format: functional; in short: as §5
MDA-MB-157 [22] = experiment: Inhibition of PI3K/AKT in human MDA-MB-157 cells assessed as reduction in mTOR phosphorylation at Ser2448 up to 10 uM by Western blot analysis; format: cell-based
MDA-MB-231 [23] = experiment: Inhibition of mTORC1 signaling in human MDA-MB-231 cells assessed as reduction in S6 phosphorylation at Ser235 at 20 uM after 12 hrs by RPPA analysis; format: cell-based
MDA-MB-231 [24] = experiment: Effect on total p70S6K level in human MDA-MB-231 cells at 20 uM after 12 hrs by RPPA analysis; format: cell-based; details: mda-mb-231, 12 h
MDA-MB-157 [25] = experiment: Inhibition of mTORC1 signaling in human MDA-MB-157 cells assessed as reduction in […] at 10 uM by Western blot analysis; format: cell-based
[26] = target: T2, Acetyl-CoA carboxylase (Homo sapiens); experiment: Increase in ACC phosphorylation at Ser79 in human MDA-MB-231 cells at 20 uM after 12 hrs by RPPA analysis; format: cell-based
MDA-MB-231 [27] = experiment: Inhibition of mTORC1 signaling in human MDA-MB-231 cells assessed as reduction in S6 phosphorylation at Ser244 at 20 uM after 12 hrs by RPPA analysis; format: cell-based
[28] = target: T1, AMP-activated protein kinase, AMPK (Homo sapiens); experiment: Increase in AMPK phosphorylation at T172 in human MCF7 cells at 20 uM after 12 hrs by RPPA analysis; format: cell-based
MDA-MB-157 [29] = experiment: Induction of apoptosis in human MDA-MB-157 cells assessed as increase in caspase 3/7 activity up to 10 uM by Caspase-Glo 3/7 luciferase-based assay; format: functional, cell-based; in short: as §2
MDA-MB-231 [30] = experiment: Inhibition of mTORC1 signaling in human MDA-MB-231 cells assessed as tyrosine accumulation after 7 to 24 hrs by 1H-MRS analysis; format: cell-based
In short: (§6)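 MDA-MB-231 cells were treated for 7 or 24 h, and intracellular metabolites were profiled by 1H-MRS. Treated and untreated groups were compared by principal component analysis.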

MDA-MB-231 [31] = experiment: Inhibition of mTORC1 signaling in human MDA-MB-231 cells assessed as intracellular UDP-glucose accumulation after 7 to 24 hrs by 1H-MRS analysis; format: cell-based; in short: as §6
MDA-MB-231 [32] = experiment: Inhibition of mTORC1 signaling in human MDA-MB-231 cells assessed as intracellular UDP N-acetylglucosamine accumulation after 7 to 24 hrs by 1H-MRS analysis; format: cell-based; in short: as §6
MDA-MB-231 [33] = experiment: Inhibition of mTORC1 signaling in human MDA-MB-231 cells assessed as glutamine accumulation after 7 to 24 hrs by 1H-MRS analysis; format: cell-based; in short: as §6
MDA-MB-231 [34] = experiment: Inhibition of mTORC1 signaling in human MDA-MB-231 cells assessed as glycine accumulation after 7 to 24 hrs by 1H-MRS analysis; format: cell-based; in short: as §6
MDA-MB-231 [35] = experiment: Inhibition of mTORC1 signaling in human MDA-MB-231 cells assessed as aspartate accumulation after 7 to 24 hrs by 1H-MRS analysis; format: cell-based; in short: as §6
MDA-MB-231 [36] = experiment: Inhibition of mTORC1 signaling in human MDA-MB-231 cells assessed as phenylalanine accumulation after 7 to 24 hrs by 1H-MRS analysis; format: cell-based; in short: as §6
MDA-MB-231 [37] = experiment: Inhibition of mTORC1 signaling in human MDA-MB-231 cells assessed as alanine accumulation after 7 to 24 hrs by 1H-MRS analysis; format: cell-based; in short: as §6
MDA-MB-231 [38] = experiment: Inhibition of mTORC1 signaling in human MDA-MB-231 cells assessed as proline accumulation after 7 to 24 hrs by 1H-MRS analysis; format: cell-based; in short: as §6
MDA-MB-231 [39] = experiment: Cytotoxicity against human MDA-MB-231 cells assessed as reduction in cell viability after 24 to 72 hrs by cell titer 96 aqueous one solution based assay; format: functional; in short: as §4

CCCCCCCCCOc1cccc2[nH]cc(CCN)c12.Cl
Activity (MDA-MB-231 [1]): inactive
Activity (MDA-MB-231 [2]): Dose-dependent effect
Activity (MDA-MB-231 [3]): Non-Toxic
Activity (MDA-MB-231 [4]): Active
Activity (MDA-MB-231 [5]): Active
inhibition (MDA-MB-231 [6]): inactive
Activity (MDA-MB-157 [7]): Active
inhibition (MDA-MB-231 [8]): inactive
Activity [9]: Active
Activity (MDA-MB-157 [10]): Active
Activity (MDA-MB-231 [11]): Active
Activity (MDA-MB-157 [12]): Active
inhibition (MDA-MB-231 [13]): Active
inhibition (MCF7 [14]): inactive
Activity [15]: Active
Activity (MDA-MB-157 [16]): Active
inhibition (MDA-MB-231 [17]): Active
inhibition (MDA-MB-231 [18]): Active
IC50 (MDA-MB-231 [19]): 4.2 µM
inhibition (MDA-MB-231 [20]): Active
IC50 (MCF7 [21]): 4.9 µM
inhibition (MDA-MB-157 [22]): inactive
inhibition (MDA-MB-231 [23]): Active
Activity (MDA-MB-231 [24]): Non-Toxic
inhibition (MDA-MB-157 [25]): Active
Activity [26]: Active
inhibition (MDA-MB-231 [27]): Active
Activity [28]: Active
Activity (MDA-MB-157 [29]): Active

CCCCCCCCCCCCOc1cccc2[nH]cc(CCN)c12
IC50 (MDA-MB-231 [19]): 4.1 µM
IC50 (MCF7 [21]): 5 µM

CCCCCCCCCCCCOc1cccc2c(CCN)c[nH]c12
IC50 (MDA-MB-231 [19]): 4.6 µM
IC50 (MCF7 [21]): 8.6 µM

NCCc1c[nH]c2ccc(OCc3ccc(COc4ccc5[nH]cc(CCN)c5c4)cc3)cc12
IC50 (MDA-MB-231 [19]): 20 µM
IC50 (MCF7 [21]): 24 µM

CCCCOc1ccc2[nH]cc(CCN)c2c1
IC50 (MDA-MB-231 [19]): 48 µM
IC50 (MCF7 [21]): 45 µM

CCCCCCCCCCOc1ccc2[nH]cc(CCN)c2c1
IC50 (MDA-MB-231 [19]): 4.4 µM
IC50 (MCF7 [21]): 9 µM

CCCCCCCCCCCCOc1ccc2[nH]cc(CCN)c2c1.Cl
Activity (MDA-MB-231 [2]): Dose-dependent effect
inhibition (MDA-MB-231 [30]): Active
inhibition (MDA-MB-231 [31]): Active
Activity (MDA-MB-231 [3]): Non-Toxic
inhibition (MDA-MB-231 [32]): Active
Activity (MDA-MB-231 [4]): inactive
Activity (MDA-MB-231 [5]): Active
inhibition (MDA-MB-231 [6]): inactive
Activity (MDA-MB-157 [7]): Active
inhibition (MDA-MB-231 [33]): Active
inhibition (MDA-MB-231 [8]): inactive
inhibition (MDA-MB-231 [34]): Active
Activity [9]: Active
Activity (MDA-MB-157 [10]): Active
inhibition (MDA-MB-231 [35]): Active
Activity (MDA-MB-157 [12]): Active
inhibition (MDA-MB-231 [13]): Active
inhibition (MCF7 [14]): inactive
inhibition (MDA-MB-231 [36]): Active
Activity [15]: Active
Activity (MDA-MB-157 [16]): Active
inhibition (MDA-MB-231 [17]): Active
inhibition (MDA-MB-231 [18]): Active
inhibition (MDA-MB-231 [37]): Active
IC50 (MDA-MB-231 [19]): 4.6 µM
inhibition (MDA-MB-231 [20]): Active
IC50 (MCF7 [21]): 5.1 µM
inhibition (MDA-MB-157 [22]): inactive
inhibition (MDA-MB-231 [23]): Active
inhibition (MDA-MB-231 [38]): Active
Activity (MDA-MB-231 [24]): Non-Toxic
Activity (MDA-MB-231 [39]): Active
inhibition (MDA-MB-157 [25]): Active
Activity [26]: Active
inhibition (MDA-MB-231 [27]): Active
Activity [28]: Active
Activity (MDA-MB-157 [29]): Active

NCCc1c[nH]c2ccc(OCc3cccc(COc4ccc5[nH]cc(CCN)c5c4)c3)cc12
IC50 (MDA-MB-231 [19]): 18 µM
IC50 (MCF7 [21]): 22 µM

N#CCCCCCCOc1ccc2[nH]cc(CCN)c2c1
IC50 (MDA-MB-231 [19]): > 50 µM
IC50 (MCF7 [21]): > 50 µM
